Assay results pooled from the literature.
Lines come from different studies, so protocols differ.
Observed: cell growth or viability

SMILES | cell line | method | time | quantity | result
CC1(C)CCC2(CC1)N[C@@H](C(=O)N[C@@H]1CC[C@@H](C(N)=O)OC1)[C@H](c1ccnc(Cl)c1F)[C@]21C(=O)Nc2cc(Cl)ccc21 | SW982 | resazurin | 72 h | GI50 | 21 nM
Nc1ccc(/C=C/C(=O)N2CCc3c(oc4c(-c5ccc(F)cc5)cc(-c5ccc(C(=O)N6CCOCC6)nn5)cc34)C2)cn1 | ASPC1 | CCK-8 | 72 h | IC50 | 870 nM
COc1cc2nc(N3CCN(C(=O)c4ccco4)CC3)nc(N)c2cc1OC | CNE-2 | MTT | 48 h | IC50 | 34800 nM
Nc1ccc(/C=C/C(=O)NCc2cc3cc(-c4ccc(C(=O)N5CCC(F)(F)CC5)cc4)cc(-c4ccc(F)cc4)c3o2)cn1 | ASPC1 | CCK-8 | 72 h | IC50 | 440 nM
C=CC(=O)N1CCN(c2nc(=O)n(-c3c(C)ccnc3C(C)C)c3nc(-c4c(O)cccc4F)c(F)cc23)[C@@H](C)C1 | SW756 | ATP luminescence | – | IC50 | 111 nM
Cc1cc(/C=C/C#N)cc(C)c1Nc1ccnc(Nc2ccc(C#N)cc2)n1 | CNE-2 | MTT | 48 h | IC50 | 18700 nM
C=CC(=O)NC1CCN(c2ncc3ncnc(Nc4ccc(Oc5ccc6c(c5)ncn6C)c(C)c4)c3n2)CC1 | EFM-192A | – | – | EC50 | 28.4 nM
CCN1[C@@H](C(=O)NC23CCC(C(=O)O)(CC2)CC3)[C@H](c2cccc(Cl)c2F)[C@]2(C(=O)Nc3cc(Cl)ccc32)C12CCCCC2 | SW982 | resazurin | 72 h | GI50 | 157 nM
C=C(F)C(=O)N1CCN(c2nc(OC[C@@H]3CCCN3C)nc3c2CCN(c2cccc4cccc(Cl)c24)C3)C[C@@H]1CC#N | ASPC1 | ATP luminescence | – | IC50 | 2010 nM
O=C(NO)c1ccc(CNc2nc3cccc(-c4ccc5c(c4)OCO5)n3n2)cc1 | CAKI-1 | SRB | – | GI50 | 660 nM
